This passage reports IC50 results from ChEMBL document CHEMBL4765233, “From Lead to Drug Candidate: Optimization of 3-(Phenylethynyl)-1H-pyrazolo[3,4-d]pyrimidin-4-amine Derivatives as Agents for the Treatment of Triple Negative Breast Cancer” (J Med Chem, 2016).

A value given as a limit tells only on which side of the number the result lay.

For one assay, the system named is MDA-MB-231. The assay can be described thus: Antiproliferative activity against human MDA-MB-231 cells assessed as reduction in cell viability incubated for 72 hrs by MTT assay. Particulars: MDA-MB-231, 72 h. The assay is classed as functional, cell-based. Put shortly: (§1)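 MTT viability assay. ATCC cell lines were grown in designated medium with 10% FBS at 37 °C, 5% CO2. Cells seeded at 1500−30000 per well and incubated 24 h, then exposed to compound (0−10 μg/mL) for 72 h. MTT added for 2−4 h. Formazan dissolved in DMSO (adherent) or acidified SDS overnight (suspension), absorbance read at 570 nm. Triplicates; IC50 calculated.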

A further assay has as its system MDA-MB-435. The assay can be described thus: Antiproliferative activity against human MDA-MB-435 cells assessed as reduction in cell viability incubated for 72 hrs by MTT assay. The assay is classed as functional, cell-based. Particulars: MDA-MB-435, 72 h. Put shortly: as §1
(In general: Formazan colour is commonly taken as a measure of viable cells.)

The test system of another assay is HepG2. The assay can be described thus: Antiproliferative activity against human HepG2 cells assessed as reduction in cell viability incubated for 72 hrs by MTT assay. The assay is classed as ADME, cell-based. The following applies: HepG2, 72 h.

Broadly, the IC50 is the concentration at which inhibition is half-maximal. Consider `Cc1ccc(NC(=O)c2cc(F)cc(C(F)(F)F)c2)cc1C#Cc1nn(C2CCN(C)CC2)c2ncnc(N)c12`, for which the IC50 in the assay on MDA-MB-231 was 671 nM; in the assay with MDA-MB-435 it was 1430 nM; with HepG2, over 10000 nM.

As for `Cc1ccc(NC(=O)c2cccc(F)c2)cc1C#Cc1nn(C2CCN(C)CC2)c2ncnc(N)c12`, the figures for the IC50 in the assay on MDA-MB-231, with MDA-MB-435 and in the assay on HepG2 were 812 nM, 2070 nM and over 10000 nM, respectively.

For the compound `Cc1ccc(C(=O)Nc2cccc(C(F)(F)F)c2)cc1C#Cc1nn(CC2CCN(C)CC2)c2ncnc(N)c12`, the results for the half-inhibitory concentration (IC50) with MDA-MB-231, in the assay on MDA-MB-435 and in the assay with HepG2 were 70 nM, 55 nM and 3100 nM, respectively.

`Cc1ccc(NC(=O)c2cccc(Cl)c2)cc1C#Cc1nn(C2CCN(C)CC2)c2ncnc(N)c12`: the figures for the IC50 in the assay with MDA-MB-231, with MDA-MB-435 and in the assay with HepG2 were 60 nM, 733 nM and 9200 nM, respectively.

As for `Cc1ccc(NC(=O)c2ccc(C)c(C(F)(F)F)c2)cc1C#Cc1nn(C[C@@H](C)CO)c2ncnc(N)c12`, the values for the concentration for half-maximal inhibition (IC50) with MDA-MB-231, with MDA-MB-435 and with HepG2 were 48 nM, 123 nM and 8300 nM, respectively.

As for `Cc1ccc(NC(=O)c2ccc(Cl)c(C(F)(F)F)c2)cc1C#Cc1nn(C[C@@H](C)CO)c2ncnc(N)c12`, the half-maximal inhibitory concentration (IC50) in the assay on MDA-MB-231 was 23 nM; in the assay with MDA-MB-435, 319 nM; in the assay on HepG2 it was over 10000 nM.

For `CN1CCC(n2nc(C#Cc3cc(C(=O)Nc4cccc(C(F)(F)F)c4)ccc3Cl)c3c(N)ncnc32)CC1`, the half-maximal inhibitory concentration (IC50) with MDA-MB-231 was 749 nM; in the assay on MDA-MB-435 it was 135 nM; with HepG2, over 10000 nM.

Consider `COc1cccc(C(=O)Nc2ccc(C)c(C#Cc3nn(C4CCN(C)CC4)c4ncnc(N)c34)c2)c1`, for which the IC50 in the assay on MDA-MB-231 is 101 nM; in the assay on MDA-MB-435, 285 nM; in the assay on HepG2, over 10000 nM.

For `CN1CCC(n2nc(C#Cc3cccc(C(=O)Nc4cccc(C(F)(F)F)c4)c3)c3c(N)ncnc32)CC1`, the IC50 in the assay on MDA-MB-231 is 1690 nM; with MDA-MB-435, 343 nM; in the assay on HepG2, over 10000 nM.

On to `Cc1ccc(NC(=O)c2cc(C(F)(F)F)cc(Cl)c2F)cc1C#Cc1nn(C2CCN(C)CC2)c2ncnc(N)c12`, for which the IC50 with MDA-MB-231 was 1880 nM; with MDA-MB-435 it was 3380 nM; in the assay with HepG2, over 10000 nM.

Turning to `Cc1ccc(C(=O)Nc2cccc(C(F)(F)F)c2)cc1C#Cc1nn([C@@H]2CCN(C)C2)c2ncnc(N)c12`, the figures for the concentration for half-maximal inhibition (IC50) in the assay with MDA-MB-231, in the assay with MDA-MB-435 and in the assay on HepG2 were 13 nM, 44 nM and 4600 nM, respectively.

For `Cc1cccc(C(=O)Nc2ccc(C)c(C#Cc3nn(C4CCN(C)CC4)c4ncnc(N)c34)c2)c1`, the IC50 is 133 nM with MDA-MB-231, 422 nM in the assay on MDA-MB-435 and over 10000 nM in the assay on HepG2.

With `Cc1ccc(NC(=O)c2cccc(C(C)(C)C)c2)cc1C#Cc1nn(C2CCN(C)CC2)c2ncnc(N)c12`, the values for the IC50 in the assay with MDA-MB-231, in the assay with MDA-MB-435 and in the assay with HepG2 were 59 nM, 20 nM and over 10000 nM, respectively.

For the compound `Cc1ccc(NC(=O)c2ccc(C(F)(F)F)cc2)cc1C#Cc1nn(C2CCN(C)CC2)c2ncnc(N)c12`, the concentration for half-maximal inhibition (IC50) in the assay on MDA-MB-231 was 854 nM; with MDA-MB-435, 5140 nM; with HepG2, over 10000 nM.

`CCn1nc(C#Cc2cc(C(=O)Nc3cccc(C(F)(F)F)c3)ccc2C)c2c(N)ncnc21`: the IC50 in the assay on MDA-MB-231 is 360 nM; in the assay on MDA-MB-435, 238 nM; with HepG2, over 10000 nM.

Regarding `Cc1ccc(NC(=O)c2ccc(F)c(C(F)(F)F)c2)cc1C#Cc1nn(C2CCN(C)CC2)c2ncnc(N)c12`, the half-maximal inhibitory concentration (IC50) was 523 nM in the assay on MDA-MB-231, 621 nM with MDA-MB-435 and over 10000 nM with HepG2.

`CN1CCC(n2nc(C#Cc3cc(NC(=O)Nc4cccc(C(F)(F)F)c4)ccc3Cl)c3c(N)ncnc32)CC1`: the half-maximal inhibitory concentration (IC50) with MDA-MB-231 is 947 nM; in the assay on MDA-MB-435, 334 nM; with HepG2, over 10000 nM.

Take `Cc1ccc(NC(=O)c2cc(C(C)(C)C)nn2C)cc1C#Cc1nn(C2CCN(C)CC2)c2ncnc(N)c12`: the IC50 in the assay with MDA-MB-231 is 324 nM; in the assay on MDA-MB-435, 80 nM; with HepG2 it was over 10000 nM.

Take `Cc1ccc(NC(=O)c2cc(C(C)(C)C)on2)cc1C#Cc1nn(C2CCN(C)CC2)c2ncnc(N)c12`: the concentration for half-maximal inhibition (IC50) with MDA-MB-231 was 188 nM; in the assay on MDA-MB-435, 82 nM; with HepG2 it was over 10000 nM.

In the case of `Cc1ccc(C(=O)Nc2cccc(C(F)(F)F)c2)cc1C#Cc1nn(CC2CCN(C)C2)c2ncnc(N)c12` (centres undefined), the IC50 with MDA-MB-231 is 41 nM; with MDA-MB-435, 115 nM; in the assay with HepG2 it was 3500 nM.

Consider `Cc1ccc(NC(=O)c2cc(Cl)cc(C(F)(F)F)c2)cc1C#Cc1nn(C2CCN(C)CC2)c2ncnc(N)c12`, for which the IC50 was 85 nM with MDA-MB-231, 63 nM with MDA-MB-435 and 2600 nM in the assay on HepG2.

Regarding `Cc1ccc(NC(=O)Nc2cccc(C(F)(F)F)c2)cc1C#Cc1nn(C2CCN(C)CC2)c2ncnc(N)c12`, the values for the half-inhibitory concentration (IC50) in the assay with MDA-MB-231, in the assay with MDA-MB-435 and in the assay with HepG2 were 515 nM, 90 nM and over 10000 nM, respectively.

Take `Cc1ccc(NC(=O)c2cncc(C(F)(F)F)c2)cc1C#Cc1nn(C2CCN(C)CC2)c2ncnc(N)c12`: the results for the half-maximal inhibitory concentration (IC50) with MDA-MB-231, in the assay on MDA-MB-435 and in the assay on HepG2 were 167 nM, 65 nM and over 10000 nM, respectively.

Regarding `Cc1ccc(NC(=O)c2cccc(C(F)(F)F)c2)cc1C#Cc1nn(CC2CCN(C)C2)c2ncnc(N)c12` (centres undefined), the IC50 in the assay with HepG2 stood at 4700 nM.

Take `Cc1ccc(NC(=O)c2cc(C(F)(F)F)ccc2F)cc1C#Cc1nn(C2CCN(C)CC2)c2ncnc(N)c12`: the IC50 came out at 201 nM in the assay on MDA-MB-231, 117 nM in the assay with MDA-MB-435 and 2700 nM with HepG2.

On to `Cc1ccc(NC(=O)c2cccc(C(F)(F)F)c2)cc1C#Cc1nn(CC2CCN(C)CC2)c2ncnc(N)c12`, for which, in the assay on HepG2, the IC50 came out at 3200 nM.

Consider `CN1CCC(n2nc(C#Cc3cccc(NC(=O)c4cccc(C(F)(F)F)c4)c3)c3c(N)ncnc32)CC1`, for which the concentration for half-maximal inhibition (IC50) was 597 nM with MDA-MB-231, 140 nM with MDA-MB-435 and 6000 nM in the assay with HepG2.

As for `Cc1ccc(NC(=O)c2cccc(C(F)(F)F)c2F)cc1C#Cc1nn(C2CCN(C)CC2)c2ncnc(N)c12`, the concentration for half-maximal inhibition (IC50) is 296 nM with MDA-MB-231, 273 nM in the assay with MDA-MB-435 and over 10000 nM in the assay on HepG2.

In the case of `Cc1ccc(NC(=O)c2cccc(OC(F)(F)F)c2)cc1C#Cc1nn(C2CCN(C)CC2)c2ncnc(N)c12`, the concentration for half-maximal inhibition (IC50) with MDA-MB-231 was 75 nM; with MDA-MB-435, 93 nM; with HepG2 it was over 10000 nM.

For `Cc1ccc(NC(=O)c2cccc(C(F)(F)F)n2)cc1C#Cc1nn(C2CCN(C)CC2)c2ncnc(N)c12`, the values for the IC50 in the assay on MDA-MB-231, with MDA-MB-435 and in the assay on HepG2 were 509 nM, 2470 nM and over 10000 nM, respectively.

For `CN1CCC(n2nc(C#Cc3cc(NC(=O)c4cccc(C(F)(F)F)c4)ccc3Cl)c3c(N)ncnc32)CC1`, the values for the 50% inhibitory concentration (IC50) with MDA-MB-231, in the assay with MDA-MB-435 and with HepG2 were 947 nM, 195 nM and over 10000 nM, respectively.

As to `Cc1ccc(NC(=O)c2cccc(C(C)(C)C)c2)cc1C#Cc1nn([C@H]2CC[C@H](O)CC2)c2ncnc(N)c12`, the IC50 in the assay on MDA-MB-231 was determined as 30 nM; in the assay on MDA-MB-435 it was 12 nM; in the assay with HepG2, 4400 nM.

With `Cc1ccc(NC(=O)c2cnc(C(C)(C)C)s2)cc1C#Cc1nn(C[C@@H](C)CO)c2ncnc(N)c12`, the IC50 with MDA-MB-231 is 34 nM; in the assay with MDA-MB-435, 73 nM; in the assay on HepG2, over 10000 nM.

Turning to `Cc1ccc(NC(=O)c2ccnc(C(F)(F)F)c2)cc1C#Cc1nn(C2CCN(C)CC2)c2ncnc(N)c12`, the values for the IC50 in the assay on MDA-MB-231, in the assay with MDA-MB-435 and in the assay with HepG2 were 284 nM, 183 nM and over 10000 nM, respectively.

In the case of `Cc1ccc(NC(=O)c2cccc(C(F)(F)F)c2)cc1C#Cc1nn([C@@H]2CCN(C)C2)c2ncnc(N)c12`, the half-inhibitory concentration (IC50) in the assay on HepG2 was found to be 6600 nM.
